Results published in ChEMBL document CHEMBL4196210, “Depsipeptides Featuring a Neutral P1 Are Potent Inhibitors of Kallikrein-Related Peptidase 6 with On-Target Cellular Activity” (J Med Chem, 2018).
The source made the active and inactive calls. No cut-off for these calls is given here.

Legend:
Trypsin = Trypsin (Homo sapiens, UniProt P07477+P07478+P35030); test: Inhibition of trypsin (unknown origin) pre-incubated for 30 mins before N-Boc-FSR-AMC substrate addition and measured after 30 mins; type: protein assay
Prothrombin = Prothrombin (Homo sapiens, UniProt P00734); test: Inhibition of thrombin (unknown origin) pre-incubated for 30 mins before N-Boc-FSR-AMC substrate addition and measured after 30 mins
How it was run: (§1)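 Inhibitor (1:2 or 1:3 dilutions) or 2% DMSO for 30 min at rt, then N-Boc-FSR-AMC at 20 µM final. Fluorescence (ex 350/em 440) read every 60 s for 30 min. Slopes normalized to DMSO for dose-response; triplicates.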

Coagulation factor X = Coagulation factor X (Homo sapiens, UniProt P00742); test: Inhibition of factor 10a (unknown origin) pre-incubated for 30 mins before N-Boc-FSR-AMC substrate addition and measured after 30 mins; how it was run: as §1
[1] = Stability in DMEM supplemented with 10% (v/v) fetal bovine serum at 10 uM at 37 degC assessed as half life by HPLC-MS method; type: physicochemical; details: cattle, DMEM with 10% (v/v) fetal bovine serum
How it was run: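 Compound at 10 µM (0.2% DMSO) in DMEM with 10% FBS, 2 mM L-glutamine and 1% penicillin/streptomycin, plus 10 µM triazole internal standard, held at 37 °C. Sampled hourly to 10 h, then at 24 h, by HPLC-MS in SIM mode for parent and hydrolysis product.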

Kallikrein-6 [2] = target: T1, Kallikrein-6 (Homo sapiens, UniProt Q92876); test: Inhibition of recombinant human KLK6 assessed as Kinact/Ki ratio using Boc-QAR-AMC substrate
Kallikrein-6 [3] = target: T1, Kallikrein-6; test: Inhibition of human KLK6 expressed in baculovirus/insect cell line system using Abz-KLRSSKQ-EDDnp substrate
Kallikrein-8 = target: T2, Kallikrein-8 (Homo sapiens, UniProt O60259); test: Inhibition of KLK8 (unknown origin) expressed in Pichia pastoris pre-incubated for 10 mins before Boc-ValProArg-AMC substrate addition and measured after 30 mins by fluorescence based assay
T2 sequence (O60259 whole entry): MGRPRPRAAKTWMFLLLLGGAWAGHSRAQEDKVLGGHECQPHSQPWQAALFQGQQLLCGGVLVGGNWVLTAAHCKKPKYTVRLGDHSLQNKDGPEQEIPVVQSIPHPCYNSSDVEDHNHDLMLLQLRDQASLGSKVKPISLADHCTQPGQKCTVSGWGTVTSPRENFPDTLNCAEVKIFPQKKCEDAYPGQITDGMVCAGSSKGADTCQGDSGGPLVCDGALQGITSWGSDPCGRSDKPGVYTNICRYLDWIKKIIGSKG

Kallikrein-13 = target: T3, Kallikrein-13 (Homo sapiens, UniProt Q9UKR3); test: Inhibition of KLK13 (unknown origin) expressed in Pichia pastoris pre-incubated for 10 mins before Boc-ValProArg-AMC substrate addition and measured after 30 mins by fluorescence based assay
T3 sequence (Q9UKR3 whole entry): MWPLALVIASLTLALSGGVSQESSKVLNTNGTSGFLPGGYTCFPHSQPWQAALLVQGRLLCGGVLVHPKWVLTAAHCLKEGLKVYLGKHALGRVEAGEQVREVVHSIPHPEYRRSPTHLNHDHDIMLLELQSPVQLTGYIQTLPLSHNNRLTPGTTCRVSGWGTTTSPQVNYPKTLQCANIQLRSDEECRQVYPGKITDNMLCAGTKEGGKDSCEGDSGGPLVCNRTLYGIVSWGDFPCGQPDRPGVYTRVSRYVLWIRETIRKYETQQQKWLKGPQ

Kallikrein-14 = target: T4, Kallikrein-14 (Homo sapiens, UniProt Q9P0G3); test: Inhibition of KLK14 (unknown origin) expressed in Pichia pastoris pre-incubated for 10 mins before Boc-ValProArg-AMC substrate addition and measured after 30 mins by fluorescence based assay
T4 sequence (Q9P0G3 whole entry): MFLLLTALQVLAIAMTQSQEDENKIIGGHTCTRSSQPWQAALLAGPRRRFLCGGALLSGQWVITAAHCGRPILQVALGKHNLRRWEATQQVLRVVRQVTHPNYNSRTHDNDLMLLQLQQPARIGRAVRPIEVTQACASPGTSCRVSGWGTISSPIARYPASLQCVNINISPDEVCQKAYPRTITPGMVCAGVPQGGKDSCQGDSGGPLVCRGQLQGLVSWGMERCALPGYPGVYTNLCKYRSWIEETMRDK

Kallikrein-5 = target: T5, Kallikrein-5 (Homo sapiens, UniProt Q9Y337); test: Inhibition of KLK5 (unknown origin) expressed in Pichia pastoris pre-incubated for 10 mins before Boc-ValProArg-AMC substrate addition and measured after 30 mins by fluorescence based assay
T5 sequence (Q9Y337 whole entry): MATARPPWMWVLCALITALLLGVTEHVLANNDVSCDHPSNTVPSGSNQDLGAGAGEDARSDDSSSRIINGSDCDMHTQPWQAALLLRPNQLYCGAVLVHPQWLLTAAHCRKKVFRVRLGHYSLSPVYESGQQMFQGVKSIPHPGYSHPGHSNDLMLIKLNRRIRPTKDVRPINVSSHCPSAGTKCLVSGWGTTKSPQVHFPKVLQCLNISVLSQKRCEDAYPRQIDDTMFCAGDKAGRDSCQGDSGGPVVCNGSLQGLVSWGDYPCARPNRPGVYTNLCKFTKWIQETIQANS

Kallikrein-7 = Kallikrein-7 (Homo sapiens, UniProt P49862); test: Inhibition of KLK7 (unknown origin) expressed in Pichia pastoris pre-incubated for 10 mins before Leu-Leu-Val-Tyr-AMC substrate addition and measured after 30 mins by fluorescence based assay
How it was run: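 KLK7 at 33 nM final in 100 mM phosphate, 0.01% Tween-20, pH 8.5, with inhibitor (1:3 dilutions) or 2% DMSO for 10 min at rt. Reaction started with Leu-Leu-Val-Tyr-AMC at 500 µM final. Fluorescence (ex 380/em 460) read every 60 s for 30 min. Triplicates.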

Kallikrein-6 [4] = target: T1, Kallikrein-6; test: Inhibition of KLK6 in human FaDu cells assessed as reduction in cell proliferation at 300 nM incubated for 48 hrs by BrdU incorporation assay; type: cell-based
How it was run: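 FaDu cells treated daily for 48 h. Proliferation read as BrdU incorporation; average of 5 independent experiments ± standard deviation.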

Sequence of Coagulation factor X (P00742 41-179 limits assumed): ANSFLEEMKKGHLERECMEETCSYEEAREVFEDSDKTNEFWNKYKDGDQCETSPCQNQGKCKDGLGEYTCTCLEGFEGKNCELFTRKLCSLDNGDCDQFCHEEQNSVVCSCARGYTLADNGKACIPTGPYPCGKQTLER
Sequence of Coagulation factor X (P00742 235-488 limits assumed): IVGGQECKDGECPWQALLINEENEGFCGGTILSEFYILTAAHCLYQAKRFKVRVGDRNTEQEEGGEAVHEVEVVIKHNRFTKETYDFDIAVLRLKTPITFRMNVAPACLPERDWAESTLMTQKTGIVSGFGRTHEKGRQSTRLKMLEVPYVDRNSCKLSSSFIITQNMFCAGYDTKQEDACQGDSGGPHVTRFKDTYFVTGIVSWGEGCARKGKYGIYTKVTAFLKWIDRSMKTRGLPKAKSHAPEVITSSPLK
Sequence of Kallikrein-7 (P49862 whole entry): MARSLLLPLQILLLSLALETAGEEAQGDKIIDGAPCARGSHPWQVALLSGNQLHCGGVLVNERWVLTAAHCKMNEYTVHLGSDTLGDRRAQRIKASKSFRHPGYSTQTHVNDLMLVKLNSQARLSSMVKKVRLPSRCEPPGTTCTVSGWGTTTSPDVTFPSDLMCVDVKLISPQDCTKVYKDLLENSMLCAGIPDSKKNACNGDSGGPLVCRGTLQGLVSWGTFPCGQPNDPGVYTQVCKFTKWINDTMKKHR

Structure (SMILES)	IC50 (Trypsin)	also measured
NCc1ccc(NC(=O)c2c([O-])ccc[n+]2Cc2nccn2Cc2ccccc2)cc1	0.18 µM	IC50 (Prothrombin): > 50 µM; IC50 (Coagulation factor X): > 50 µM
Cc1nn(-c2ccccc2)c(C)c1NC(=O)COC(=O)Cc1c(C)[nH]c2ncccc12	> 200 µM	–
Cc1nn(-c2ccccc2)c(C)c1NC(=O)C(OC(=O)C(C)c1c(C)[nH]c2ccccc12)C(F)(F)F (centres undefined)	61 µM	half-life at 10 µM [1]: 101 min
O=C(Oc1cc(Cl)ccc1Cl)c1cc2cc(Cl)ccc2oc1=O	–	Ratio (Kallikrein-6 [2]): 131 M⁻¹ s⁻¹
Cc1nn(-c2ccccc2)c(C)c1NC(=O)COC(=O)C(C)(C)c1c(C)[nH]c2ccccc12	> 200 µM	–
Cc1nn(-c2ccccc2)c(C)c1NC(=O)C(OC(=O)Cc1c(C)[nH]c2ccccc12)C(F)(F)F (centres undefined)	0.38 µM	half-life at 10 µM [1]: 25.5 min
Cc1nn(-c2ccccc2)c(C)c1NC(=O)COC(=O)Cn1c(C)csc1=O	> 200 µM	IC50 (Prothrombin): > 200 µM; IC50 (Coagulation factor X): > 200 µM
Cc1nn(-c2ccccc2)c(C)c1NC(=O)CNC(=O)Cc1c(C)[nH]c2cc(C(=N)N)ccc12	2.5 µM	–
CC(C)C[C@H](NC(=O)[C@H](CCCNC(=N)N)NC(=O)c1ccc(Cl)cc1)C(N)=O	–	Ki (Kallikrein-6 [3]): 1.5 µM
Cc1nn(-c2ccccc2)c(C)c1NC(=O)COC(=O)Cc1c(C)[nH]c2cccnc12	61 µM	–
C#Cc1[nH]c2ccccc2c1CC(=O)OCC(=O)Nc1c(C)nn(-c2ccccc2)c1C	> 200 µM	–
Cc1nn(-c2ccccc2)c(C)c1NC(=O)COC(=O)Cc1c(C)[nH]c2cnccc12	0.33 µM	–
Cc1[nH]c2cccnc2c1CC(=O)NCC(=O)Nc1onc(-c2ccccc2)c1C	50 µM	–
Cc1nn(-c2ccccc2)c(C)c1NC(=O)COC(=O)Cc1ccccc1	> 200 µM	IC50 (Prothrombin): > 200 µM; IC50 (Coagulation factor X): > 200 µM
Cc1nn(-c2ccccc2)c(C)c1NC(=O)C(NC(=O)Cc1c(C)[nH]c2ccccc12)C(F)(F)F (centres undefined)	> 200 µM	–
Cc1nn(-c2ccccc2)c(C)c1NC(=O)COC(=O)Cc1c(C)[nH]c2ccncc12	25 µM	–
Cc1nn(-c2ccccc2)c(C)c1NC(=O)COC(=O)Cc1c(C)[nH]c2cc(C(=N)N)ccc12	< 0.001 µM	IC50 (Kallikrein-8): 0.21 µM; IC50 (Kallikrein-13): > 0.5 µM; IC50 (Kallikrein-14): 0.008 µM; IC50 (Kallikrein-5): 0.13 µM; IC50 (Kallikrein-7): > 0.5 µM; half-life at 10 µM [1]: 79.2 min
Cc1[nH]c2ccccc2c1CC(=O)OCC(=O)Nc1cncnc1	> 200 µM	–
Cc1nn(-c2ccccc2)c(C)c1NC(=O)CCOC(=O)Cc1c(C)[nH]c2ccccc12	> 200 µM	–
Cc1nn(-c2ccccc2)c(C)c1NC(=O)COC(=O)Cc1c(C)n(C)c2ccccc12	> 200 µM	–
C#Cc1ccc2[nH]c(C)c(CC(=O)OCC(=O)Nc3c(C)nn(-c4ccccc4)c3C)c2c1	26 µM	–

Structure (SMILES)	IC50 (Trypsin)	also measured
Cc1nn(-c2ccccc2)c(C)c1NC(=O)COC(=O)Cc1c(C(C)C)[nH]c2ccccc12	> 200 µM	–
Cc1[nH]c2ccccc2c1CC(=O)OCC(=O)Nc1ccc(N2CCOCC2)cc1	> 200 µM	–
C#Cc1cccc2[nH]c(C)c(CC(=O)OCC(=O)Nc3c(C)nn(-c4ccccc4)c3C)c12	> 50 µM	–
Cc1nn(-c2ccccc2)c(C)c1NC(=O)COC(=O)C(C)c1c(C)[nH]c2ccccc12 (centres undefined)	> 200 µM	half-life at 10 µM [1]: 912 min
Cc1nn(-c2ccccc2)c(C)c1NC(=O)COC(=O)Cc1c(C)[nH]c2ccc(Cl)cc12	34 µM	–
Cc1nn(-c2ccccc2)c(C)c1NC(=O)COC(=O)Cc1c(C)[nH]c2cccc(Cl)c12	> 200 µM	–
Cc1nn(-c2ccccc2)c(C)c1NC(=O)COC(=O)Cc1c(C)[nH]c2ccc(C(=N)N)cc12	19 µM	–
Cc1nn(-c2ccccc2)c(C)c1NC(=O)COC(=O)Cc1c[nH]c2ccccc12	150 µM	half-life at 10 µM [1]: 27 min
Cc1nn(-c2ccccc2)c(C)c1NC(=O)COC(=O)Cn1c(C)cc2ccccc21	38 to 70 µM	IC50 (Prothrombin): > 200 µM; half-life at 10 µM [1]: 33.6 min; IC50 (Coagulation factor X): > 200 µM
Cc1nn(-c2ccccc2)cc1NC(=O)CNC(=O)Cc1c(C)[nH]c2ccccc12	> 200 µM	–
Cc1nn(C)c(C)c1NC(=O)CNC(=O)Cc1c(C)[nH]c2cccnc12	> 50 µM	–
Cc1nn(-c2ccccc2)c(C)c1NC(=O)COC(=O)Nc1c(C)[nH]c2ccccc12	–	Activity (Kallikrein-6 [4]): inactive
Cc1[nH]c2ccccc2c1CC(=O)NCC(=O)Nc1cnn(-c2ccccc2)c1C	34 µM	–
Cc1nn(-c2ccccc2)c(C)c1NC(=O)COC(=O)CCc1c(C)[nH]c2ccccc12	> 200 µM	–
Cc1nn(-c2ccccc2)c(C)c1NC(=O)COC(=O)Cn1c(=O)oc2ccccc21	190 µM	IC50 (Prothrombin): > 200 µM; IC50 (Coagulation factor X): > 200 µM
C#Cc1ccc2c(CC(=O)OCC(=O)Nc3c(C)nn(-c4ccccc4)c3C)c(C)[nH]c2c1	24 µM	–
Cc1nn(-c2ccccc2)c(C)c1NC(=O)COC(=O)C(c1c(C)[nH]c2ccccc12)C(F)(F)F (centres undefined)	> 200 µM	–
Cc1nn(-c2ccccc2)c(C)c1NC(=O)COC(=O)Cn1cnc2ccccc2c1=O	> 200 µM	IC50 (Prothrombin): > 200 µM; IC50 (Coagulation factor X): > 200 µM
Cc1nn(-c2ccccc2)c(C)c1NC(=O)COC(=O)c1c(C)[nH]c2ccccc12	> 200 µM	–
Cc1nn(-c2ccccc2)c(C)c1NC(=O)COC(=O)Cn1c(C)nc2ccccc21	> 200 µM	–
